Consider two molecules from paper PMC9401565 (Clinical Cancer Research, 2021).

Usually Kd stands for the equilibrium constant for the complex coming apart. The GI50 is the concentration that inhibits growth by half. By TGI is commonly meant the reduction of tumour growth relative to the control group. Read a high TGI as a stronger effect on the tumour. One may read the EC50 as the concentration giving half of the maximal effect.

One data set has as its system p-BTK, MYC, YES1. Description: Immunoblot of p-BTK, Ikaros, MYC and YES1 in PBMC lysates of patients with CLL. To be noted: early-responder patients, 4 hours posttreatment. Type of data set: in vivo, human. On the technique in general: Immunoblotting shows a protein as a band on a membrane.
Data set [1] deals with T1, BTK (Homo sapiens, UniProt Q06187). As to the kind of experiment: KINOMEscan quantitative binding assay.
The test system of the next data set is MCL cell lines. As to the kind of experiment: CellTiter-Glo viability assay, mean over MCL cell lines. In kind it is cell-based. The following applies: 72 h, read-out: mean GI50.
Another data set deals with MINO MCL xenograft. Description: MINO MCL xenograft model, tumor growth inhibition. Type of data set: in vivo, nude mice. To be noted: orally, twice a day, 16-day treatment.
Data set [2] deals with T1, BTK. Description: BTK occupancy in patient PBMC lysates. In kind it is in vivo. To be noted: 6 patients with CLL, 4 hours after treatment.
The test system of the next data set is CLL. Description: Phase I trial NCT03671590, clinical outcome of 6 patients with CLL. In kind it is in vivo, human. The method in brief: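 Relapsed/refractory CLL patients in trial NCT03671590 took oral test compound once daily (200, 300 or 400 mg) until progression or intolerable toxicity. ALC was recorded on day 1. CLL cell percentage was derived from ALC against the upper normal limit. Best tumor reduction was assessed at C3D1 and graded as partial response or stable disease.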

Another data set deals with CLL, MCL, WM. To be noted: cited from earlier work; for preliminary overall response rate (ORR): 200 mg daily monotherapy, median follow-up 7 months ref 17.
Data set [3] relates to BTK and AKT phosphorylation. Description: MINO xenograft, intratumor BCR-related kinases by Western blot. Type of data set: in vivo, nude mice. To be noted: single oral gavage 50 mg/kg. The method, boiled down: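 Nude mice aged 6–7 weeks were implanted subcutaneously with 5 × 10^6 MINO cells. Dosing was oral once tumors reached 100–200 mm3. Tumor protein extracts were immunoblotted for BCR-related kinases. Densitometry was normalized to GAPDH or tubulin and referred to the control sample.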

Data set [4] has as its system 10 parental B-NHL cell lines. Description: CellTiter-Glo viability assay, mean over cell line panel. In kind it is cell-based. The following applies: 72 h, read-out: mean GI50. On the technique in general: Cellular ATP, detected with luciferase, serves as a proxy for viable cell number.
The target in a further data set is BTK^C481S (Homo sapiens, UniProt Q06187, C481S). As to the kind of experiment: BTK kinase activity assay, 33P-ATP filtration. Type of data set: biochemical. To be noted: BTK^C481S vs BTK^wt.
The next data set concerns REC-BTK^KO cells. Description: CellTiter-Glo viability assay. In kind it is cell-based.
The test system of a further data set is UPN-IbruR MCL xenograft. Description: UPN-IbruR xenograft model, tumor growth. Type of data set: in vivo, CB17-SCID mice. The following applies: 25 mg/kg, every day, 17 days. The method in brief:
(§1)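 CB17-SCID mice were inoculated subcutaneously with […] REC-1GFP+Luc+ or UPN-IbruR cells. Tumor growth and vital parameters were monitored. Mice received oral test compound at 25 mg/kg daily or vehicle for 17 days. Endpoint tumor burden was read by bioluminescence for REC-1 and by caliper for UPN-IbruR. TGI was calculated versus vehicle.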

Another data set deals with T2, TXK (Homo sapiens, UniProt P42681).
T2 sequence (P42681 1-527): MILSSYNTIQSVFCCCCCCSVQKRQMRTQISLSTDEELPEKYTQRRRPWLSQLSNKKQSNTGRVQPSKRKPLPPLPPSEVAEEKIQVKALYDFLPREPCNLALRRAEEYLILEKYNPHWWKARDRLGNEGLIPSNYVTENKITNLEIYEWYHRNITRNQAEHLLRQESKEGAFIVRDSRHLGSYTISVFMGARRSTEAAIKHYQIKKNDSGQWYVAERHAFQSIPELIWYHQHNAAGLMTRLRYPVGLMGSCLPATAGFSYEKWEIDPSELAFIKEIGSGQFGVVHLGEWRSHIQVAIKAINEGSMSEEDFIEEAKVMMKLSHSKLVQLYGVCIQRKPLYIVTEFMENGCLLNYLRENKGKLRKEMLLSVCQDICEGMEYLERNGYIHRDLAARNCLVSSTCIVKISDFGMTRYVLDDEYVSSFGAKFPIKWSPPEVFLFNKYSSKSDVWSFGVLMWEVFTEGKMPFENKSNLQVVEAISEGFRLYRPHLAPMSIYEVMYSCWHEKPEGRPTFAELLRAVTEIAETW
Description: KINOMEscan quantitative binding assay.

A further data set has as its target JAK3 (Homo sapiens, UniProt P52333). Description: KINOMEscan quantitative binding assay.
Data set [5] has as its system BCR pathway in DoHH-2 cells. As to the kind of experiment: BCR downstream signaling in IgM-stimulated cells, Western blot. Type of data set: cell-based. To be noted: IgM-stimulated DoHH-2.
Data set [6] is described as follows: PK analysis, TG-1701 plasma concentrations. Type of data set: in vivo, human. To be noted: patients, from 100 to 300 mg.
Another data set has as its system REC-BTK^wt (REC-1) cells. As to the kind of experiment: CellTiter-Glo viability assay. Type of data set: cell-based. To be noted: Homo sapiens, Rec1, 72 h.
The next data set has as its system REC-BTK^C481S cells. As to the kind of experiment: CellTiter-Glo viability assay. In kind it is cell-based. The following applies: REC-1–BTK^C481S.
A further data set concerns the target BTK^wt (Homo sapiens, UniProt Q06187). Description: BTK kinase activity assay, 33P-ATP filtration. Type of data set: biochemical.
In the next data set the test system is phosphopeptides in PBMC. Type of data set: in vivo, human. To be noted: early-responder patients, 4-hour postdose.
Data set [7] has as its system REC-1^GFP+LUC+ MCL xenograft. Description: REC-1 xenograft model, tumor growth inhibition. In kind it is in vivo, CB17-SCID mice. The following applies: 25 mg/kg, every day, 17-day dosing. The method, boiled down: as §1

SMILES strings stand for the structures. Like-named read-outs stand apart in the source and are kept apart here.

T1 sequence (Q06187 whole entry): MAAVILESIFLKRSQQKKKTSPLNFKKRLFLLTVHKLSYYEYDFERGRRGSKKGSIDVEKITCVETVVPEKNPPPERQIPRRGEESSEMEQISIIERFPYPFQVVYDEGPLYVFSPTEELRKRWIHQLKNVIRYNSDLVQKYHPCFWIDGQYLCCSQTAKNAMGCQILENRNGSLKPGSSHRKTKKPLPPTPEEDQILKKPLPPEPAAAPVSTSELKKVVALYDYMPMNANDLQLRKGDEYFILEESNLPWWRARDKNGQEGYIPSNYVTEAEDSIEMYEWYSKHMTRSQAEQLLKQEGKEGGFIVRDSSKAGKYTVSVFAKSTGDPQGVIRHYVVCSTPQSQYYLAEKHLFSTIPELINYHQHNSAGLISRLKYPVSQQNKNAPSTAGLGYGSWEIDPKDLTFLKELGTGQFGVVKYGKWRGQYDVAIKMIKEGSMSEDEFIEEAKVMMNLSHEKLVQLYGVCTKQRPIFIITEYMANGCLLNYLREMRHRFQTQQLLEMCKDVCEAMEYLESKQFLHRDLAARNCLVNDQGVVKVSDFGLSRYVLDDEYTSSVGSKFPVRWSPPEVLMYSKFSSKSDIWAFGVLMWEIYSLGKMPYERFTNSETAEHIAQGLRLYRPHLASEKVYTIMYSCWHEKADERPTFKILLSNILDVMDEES
JAK3, sequence (P52333 781-1124 limits assumed): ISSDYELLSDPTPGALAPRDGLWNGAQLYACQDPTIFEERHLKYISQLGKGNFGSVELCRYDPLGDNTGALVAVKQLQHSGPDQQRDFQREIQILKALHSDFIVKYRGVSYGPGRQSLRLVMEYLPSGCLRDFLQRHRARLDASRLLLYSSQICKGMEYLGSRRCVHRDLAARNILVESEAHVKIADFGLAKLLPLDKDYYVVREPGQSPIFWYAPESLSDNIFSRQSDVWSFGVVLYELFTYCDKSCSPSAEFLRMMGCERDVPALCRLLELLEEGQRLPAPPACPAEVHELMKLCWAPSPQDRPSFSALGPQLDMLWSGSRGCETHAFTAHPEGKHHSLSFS
BTK^wt, sequence (Q06187 whole entry): as the sequence (Q06187 whole entry) above
BTK^C481S, sequence (Q06187 whole entry C481S): as the sequence (Q06187 whole entry) above, with C481S counted along it

As for `CC#CC(=O)N1CC[C@@H](n2cc(-c3ccc(Oc4c(F)cccc4F)cc3)c3c(N)n[nH]c(=O)c32)C1` [TG-1701], in the data set with p-BTK, MYC, YES1, the “downregulation of MYC protein” value was found to be 48%. Further, in the data set on p-BTK, MYC, YES1, the “downregulation of p-BTK protein” value amounted to 70%. The “increase of YES1 levels” value in the data set on p-BTK, MYC, YES1 is reported as roughly 5 fold. Besides, at BTK [1], the Kd was found to be 0.003 µM. Also, the 50% growth inhibitory concentration (GI50) with MCL cell lines amounted to 4.3 µM; in data set [4], 6.4 µM; in the data set on REC-BTK^wt (REC-1) cells, 3.83 µM. Besides, the figures for the inhibition of tumour growth (TGI) in the data set with MINO MCL xenograft (25 mg/kg), in the data set on MINO MCL xenograft (50 mg/kg) and with MINO MCL xenograft (100 mg/kg) were 56%, 72% and 78%, respectively. Further, the BTK occupancy result on BTK [2] is “Near-complete BTK occupancy”. Also, the “Clinical outcome (% reduction)” value turned out to be 87% in the data set with CLL (patient AII-0011, 400–300 mg daily); 38% in the data set on CLL (patient AIJ-0001, 200 mg daily); 56% with CLL (patient AIJ-0005, 300 mg daily); 86% with CLL (patient AIJ-0015, 400 mg daily). For the same molecule, the Clinical outcome with CLL (patient AIJ-0005, 300 mg daily) is recorded as “SD-PR”; with CLL (patient AIK-0003, 200 mg daily), “SD (lymphocytosis)”. Moreover, the “preliminary overall response rate (ORR)” value in the data set with CLL, MCL, WM (CLL) is on record as 95%; in the data set on CLL, MCL, WM (MCL), 50%; with CLL, MCL, WM (WM), 95%. Moreover, in the data set with CLL, MCL, WM (TG-1701 monotherapy ref 17), the “complete responses (CR)” value is “No complete responses (CR) are confirmed”. The “duration of BTK and AKT dephosphorylation in tumor” value in [3] is “at least 24 hours”. Moreover, in [3], the “earliest time of AKT dephosphorylation in tumor” value came to 4 h. In addition, in data set [3], the “earliest time of BTK dephosphorylation in tumor” value is 2 h. The “fold decrease in inhibitory kinase activity” value on BTK^C481S is given as 54.8 fold. Further, in the data set with REC-BTK^KO cells, the “sensitivity of REC-BTK^KO cells” value is recorded as “refractory”. Besides, the “sensitivity of UPN-IbruR tumors” value in the data set with UPN-IbruR MCL xenograft is on record as “almost insensitive”. The “Kd fold higher than that of ibrutinib” value on TXK is 68 fold; at JAK3 it was greater than 94 fold. Also, in data set [5], the “concentration of maximal effects on BCR downstream signaling” value was 100 nmol/L. Further, in [6], the “dose dependence of Cmax and AUC0–8 hours” value is given as “approximately dose-proportional increases”. In the data set on REC-BTK^C481S cells, the “fold less sensitive compared with parental REC-1 cells” value stood at 2.8 fold. This molecule gave an EC50 on BTK^wt of 0.0067 µM. In the data set with phosphopeptides in PBMC, the “phosphorylation of Ikaros p-Ser442/445 upon treatment” value is “totally dephosphorylated”. In addition, the “tumor TGI versus vehicle” value in data set [7] is reported as 53%.

In the case of `C=CC(=O)N1CCC[C@@H](n2nc(-c3ccc(Oc4ccccc4)cc3)c3c(N)ncnc32)C1` [ibrutinib, reference compound], the GI50 with MCL cell lines is 10.8 µM; in [4], 14.1 µM; with REC-BTK^wt (REC-1) cells, 5.82 µM. The “sensitivity of REC-BTK^KO cells” value with REC-BTK^KO cells is on record as “refractory”. Besides, the “concentration of maximal effects on BCR downstream signaling” value in data set [5] was found to be 10 nmol/L.
